hERG rescue – compounds protecting human hERG from proarrhythmic drug block | Q12809 | CHO-hERG, FluxOR thallium flux, dofetilide IC70 present | activation (rescue from dofetilide block), less the hit threshold, % at 10 µM | actives 0.51% (n = 310,000) | AID 1511;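 active means activation above the mean of controls blocked by dofetilide plus 5 SD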;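 further: thallium influx through hERG after potassium depolarization seen as dye fluorescence rise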
Target sequence (Q12809 whole entry, looked up): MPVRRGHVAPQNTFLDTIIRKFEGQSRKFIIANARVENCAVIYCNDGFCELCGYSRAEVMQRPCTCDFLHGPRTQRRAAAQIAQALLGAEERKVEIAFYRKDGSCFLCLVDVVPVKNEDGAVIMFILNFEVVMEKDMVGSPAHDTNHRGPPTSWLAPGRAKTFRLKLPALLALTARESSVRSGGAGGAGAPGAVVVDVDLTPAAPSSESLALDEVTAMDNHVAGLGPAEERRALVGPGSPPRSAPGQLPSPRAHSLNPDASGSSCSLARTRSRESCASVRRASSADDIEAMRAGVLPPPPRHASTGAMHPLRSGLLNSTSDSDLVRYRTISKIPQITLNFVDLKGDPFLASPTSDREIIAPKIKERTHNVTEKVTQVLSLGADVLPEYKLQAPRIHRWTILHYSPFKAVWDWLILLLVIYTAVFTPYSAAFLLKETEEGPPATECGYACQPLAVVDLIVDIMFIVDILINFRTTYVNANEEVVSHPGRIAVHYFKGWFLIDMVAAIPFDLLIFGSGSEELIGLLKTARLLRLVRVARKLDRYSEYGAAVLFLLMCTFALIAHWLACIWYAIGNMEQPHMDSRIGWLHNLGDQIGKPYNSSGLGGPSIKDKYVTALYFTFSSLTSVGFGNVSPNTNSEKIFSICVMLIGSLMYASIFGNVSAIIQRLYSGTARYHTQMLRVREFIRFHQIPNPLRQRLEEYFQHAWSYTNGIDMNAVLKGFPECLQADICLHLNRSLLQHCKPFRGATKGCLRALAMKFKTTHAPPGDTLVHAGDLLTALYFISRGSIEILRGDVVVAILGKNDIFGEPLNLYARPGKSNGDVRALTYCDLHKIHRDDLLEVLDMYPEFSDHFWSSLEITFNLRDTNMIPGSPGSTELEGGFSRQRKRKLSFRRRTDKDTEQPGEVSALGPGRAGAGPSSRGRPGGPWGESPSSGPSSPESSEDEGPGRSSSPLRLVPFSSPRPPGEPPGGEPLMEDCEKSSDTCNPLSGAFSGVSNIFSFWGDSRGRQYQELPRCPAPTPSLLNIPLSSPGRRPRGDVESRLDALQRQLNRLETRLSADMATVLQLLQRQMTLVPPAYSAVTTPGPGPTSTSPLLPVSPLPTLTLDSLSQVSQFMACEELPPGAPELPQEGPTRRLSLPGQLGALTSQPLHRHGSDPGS
KCNK9 inh – inhibitors of human KCNK9 two-pore domain potassium channel; Q9NPC2; HEK293 KCNK9, FluxOR thallium flux fluorescence; active compounds read low; B-score at 10 µM; actives 1.2% (n = 310,000);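 active means ratio B-score over 3 SD below the library mean, with starting fluorescence within 5 SD of its mean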;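 further: negative B-score means less thallium flux so channel inhibition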
KCNQ1 act – potentiates or activates the human KCNQ1 potassium channel; P51787; CHO-K1 KCNQ1, thallium flux FluxOR fluorescence; active compounds read high; B-score at 10 µM; actives 0.35% (n = 310,000); AID 2648;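 active means fluorescence ratio B-score, a plate-corrected score, at least three library SD, with initial intensity B-score within 5 SD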
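assay system = CHO-K1 cells stably expressing KCNQ1 | medium = assay buffer, equal DMSO in all wells | timing = 37 °C overnight plating, 90-min dark dye load, 20-min compound pretreatment | measured by = kinetic FluxOR thallium fluorescence, 10-s 1-Hz baseline, 110-s post-stimulus read | measure = fluorescence change relative to baseline, converted to B score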
KCNQ1 inh – human KCNQ1 channel inhibition | P51787 | CHO-K1 KCNQ1, FluxOR thallium flux fluorescence; active compounds read high | B-score at 10 µM | actives 1.3% (n = 310,000) | AID 2642;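 active means compounds whose thallium flux B-score, printed positive for inhibition, exceeds three library SD while starting fluorescence stays within three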;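 further: channel opened by potassium depolarization with thallium stimulus after 20 min compound exposure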
KCNK3 inh – human KCNK3 channel inhibition, primary screen | CHO-KCNK3 thallium flux, FluxOR fluorescence; active compounds read low | B-score at 10 µM | O14649 | actives 0.84% (n = 340,000) | AID 602410;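 active means B-score under library mean minus 4 SD, starting fluorescence ratio at most library mean plus 5 SD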;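 further: more negative B-score means stronger inhibition of thallium flux through KCNK3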
KCNK9 inh conf – confirmation of human KCNK9 potassium channel inhibitors | inhibition, % at 10 µM | HEK293 KCNK9 cells, FluxOR thallium flux fluorescence | shares compounds with KCNK9 inh | actives 43% (n = 4,900) | AID 492992;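 active means thallium signal inhibited by more than 5 SD of the compound-free buffer control wells, on both duplicate plates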;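 further: 0% = assay buffer control wells without compound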
Kir21 sel – selectivity of KCNK9 modulators against mouse Kir2.1. actives 4% (n = 4,900). Kir2.1 cells, FluxOR thallium flux fluorescence. inhibition, % at 10 µM. shares compounds with KCNK9 inh. AID 492993;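 active means thallium signal drop more than 5 SD beyond the mean of the no-compound control wells, seen in both duplicate plates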;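 further: signal is fluorescence rise after thallium addition divided by baseline fluorescence; plate controls were assay buffer only for no effect and full block by chlorpromazine control for full effect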
HEK293 Tl ctr – second counter-screen for KCNK9 modulators: effect in non-induced cells; actives 40% (n = 4,900); AID 492997; non-induced KCNK9-HEK293, FluxOR thallium flux; shares compounds with KCNK9 inh; inhibition, % at 10 µM;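 active means thallium signal drop beyond 5 SD of the untreated control mean, on both duplicate plates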;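 further: plate controls were buffer only IC0 wells for no effect and SID17386958 at its maximal inhibitory level for full effect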
* marks the source's active call; other numbers are inactive results; i = inactive; . = no result shown. Hits are enriched below; roughly 3.1% of the tested compounds scored in any of these assays.

SMILES	hERG rescue	KCNK9 inh	KCNQ1 act	KCNQ1 inh	KCNK3 inh	KCNK9 inh conf	Kir21 sel	HEK293 Tl ctr
COc1cccc(O)c1CN1CCC(Oc2ccc(C(=O)NCc3ccccn3)cc2)CC1	-6	i	i	i	i	.	.	.
COc1ccc(N2CCCC2)c(NC(=O)COc2ccccc2Cl)c1	-8	i	i	i	i	.	.	.
NS(=O)(=O)c1ccc(S(=O)(=O)c2ccccc2)nc1	-5	i	i	i	i	.	.	.
Cc1cc(C(=O)COC(=O)c2cc(Cl)c(O)c(Cl)c2)c(C)n1C	.	.	.	.	i	.	.	.
CCOC(=O)c1cccc(N/C=C/C(=O)c2ccc(OC)c(OC)c2)c1	4	-16*	i	i	i	76%*	i	38%*
CC(C)N(Cc1ccccc1)C(=O)C1CCCN(c2ncnc3c2nc2n3CCCCC2)C1 (centres undefined)	-19	i	i	i	i	.	.	.
CC(=O)Nc1cccc(NC(=O)c2cccc3cccnc23)c1	-18	i	i	i	i	.	.	.
Cc1ccc(OCCC(=O)NNC(=O)c2cc(C)oc2C)cc1	-5	i	i	i	i	.	.	.
CCN(CC)CCN1C(=O)/C(=C\c2ccc(Cl)c([N+](=O)[O-])c2)SC1=Nc1ccc(OC)cc1	-19	i	i	i	i	.	.	.
Cc1ccc(C(=O)C2C(=O)c3ccccc3C2=O)cc1	-8	i	i	i	i	.	.	.
O=C(CSc1ncccn1)NCc1ccc(Cl)cc1	-4	i	i	i	i	.	.	.
Cn1c(=O)c(C(=O)c2ccccc2)nc2ccccc21	-11	i	i	i	i	.	.	.
OCCNCc1c(OCc2ccc(Cl)cc2)ccc2ccccc12	-18	-19*	i	i	i	76%*	42%*	31%*
COc1cc(C(C)=O)ccc1OCC(=O)Nc1ccccc1N1CCCC1	-22	i	i	i	i	.	.	.
CCOC(=O)C1(C)NC(c2cccc(C)c2)C2C(=O)N(c3ccccc3)C(=O)C21 (centres undefined)	-11	i	i	i	i	i	i	i
O=C(c1ccncc1)N1N=C(c2ccc(Br)cc2)CC1c1ccccc1O (centres undefined)	-5	i	i	i	i	.	.	.
CCCC[C@@H]1C[C@H]1[C@@H](NC(=O)c1cccs1)c1ccc(Cl)cc1	-23	-11*	i	10*	.	52%*	i	50%*
CC(=O)N1c2c(ccc3ccccc23)C(C)CC12CCCCC2 (centres undefined)	-6	-14*	i	i	i	49%*	i	47%*
Cc1cc2ccccn2c1C(=O)c1nc(NCc2ccccc2)ncc1Cl	-7	i	i	i	i	i	i	26%*
Cc1nn(-c2ccccc2)c(Cl)c1/C=N/NC(=O)c1ccco1	-4	-8.7*	i	i	i	50%*	i	28%*
CCC(C)C(=O)Nc1nc(C)c(-c2csc(Nc3ccccc3OC)n2)s1 (centres undefined)	-14	-9.2*	i	i	i	58%*	i	28%*
CCCC/C=C/C(NC(=O)CCc1ccccc1)c1ccccc1 (centres undefined)	-5	-10*	i	i	i	48%*	i	35%*
CC(C)=CCC12Oc3cc(O)ccc3C1(O)Oc1cc3c(c(O)c1C2=O)C=CC(C)(C)O3 (centres undefined)	-6	-8.3*	i	i	.	i	i	24%*
O=C(NC1CCCc2ccccc21)c1cccc(F)c1 (centres undefined)	.	.	.	.	i	.	.	.
CC(NCCC(Cc1ccccc1)c1ccco1)c1ccccc1 (centres undefined)	-22	i	i	i	i	.	.	.
Cc1oc2c(c1C(=O)c1ccccc1)C(=O)C(=O)c1ccccc1-2	-1	i	i	i	i	.	.	.
